In ChEMBL document CHEMBL1139422, “Design, synthesis and biological evaluation of novel compounds with conjugated structure as anti-tumor agents” (Bioorg Med Chem, 2008):
Activity calls are given as the source filed them. No cut-off for these calls is given here.

Legend:
U-937 [1] = assay: Cell cycle arrest in human U937 cells assessed as accumulation at S phase at 5 uM after 24 hrs by flow cytometry; format: functional, cell-based
How it was run: (§1)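 U937 cells were grown in RPMI with 10% FCS, penicillin/streptomycin, amphotericin-B, 10 mM Hepes and 2 mM glutamine, and held at 200,000 cells/mL. Cells were treated 24 h with compounds in DMSO. 2.5×10^5 cells were resuspended in hypotonic buffer (0.1% Triton X-100, 0.1% sodium citrate, 50 µg/mL PI, RNase A) for 30 min in the dark, then analysed by flow cytometry. Values are means of independent duplicates.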

HepG2 = assay: Antiproliferative activity against human HepG2 cells after 48 hrs by MTT assay; format: functional, cell-based; conditions: HepG2, 48 h
How it was run: (§2)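 Cells seeded at 4000/well; compounds (10 mg/mL DMSO stock, diluted in medium) added 24 h after seeding, in duplicate. Incubation 48 h at 37 °C, 5% CO2. MTT (20 µL of 5 mg/mL in PBS) then added for 4 h at 37 °C, and the signal read at 570 nm.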

U-937 [2] = assay: Induction of apoptosis in human U937 cells assessed as caspase 3 activation at 5 uM after 24 hrs by FACS analysis; format: functional, cell-based
How it was run: (§3)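 U937 cells were grown in supplemented RPMI at 200,000 cells/mL. Compounds in DMSO were given at 5 µM for 24 h or 30 h, or at 0.5 µM for 28 h. Apoptosis was analysed by FACS. Values are means of independent duplicates.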

A549 = assay: Antiproliferative activity against human A549 cells after 48 hrs by MTT assay; format: functional, cell-based; conditions: A549, 48 h; how it was run: as §2
HCT-116 = assay: Antiproliferative activity against human HCT116 cells after 48 hrs by MTT assay; format: functional, cell-based; conditions: HCT-116, 48 h; how it was run: as §2
Histone deacetylase 1 = Histone deacetylase 1 (Homo sapiens, UniProt Q13547); assay: Inhibition of human recombinant HDAC1 using Fluor de Lys as substrate by fluorimetric assay
How it was run: (§4)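 Purified recombinant HDAC1 or HDAC4 was incubated with acetylated-lysine Fluor de Lys substrate, with or without inhibitor. Developer was then added to give the fluorophore, and fluorescence was read. IC50 values are means of at least three experiments. SI is IC50(HDAC1)/IC50(HDAC4).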

Homo sapiens = organism: Homo sapiens; assay: Selectivity index, ratio of IC50 for human recombinant HDAC1 to IC50 for human recombinant HDAC4; how it was run: as §4
Histone deacetylase 4 = Histone deacetylase 4 (Homo sapiens, UniProt P56524); assay: Inhibition of human recombinant HDAC4 using Fluor de Lys as substrate by fluorimetric assay; how it was run: as §4
PC-3 = assay: Antiproliferative activity against human PC3 cells after 48 hrs by MTT assay; format: functional, cell-based; conditions: PC-3, 48 h; how it was run: as §2
U-937 [3] = assay: Induction of p21waf1/CIP1 expression in human U937 cells after 24 hrs by Western blot analysis; format: functional, cell-based
How it was run: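 U937 cells were treated for 24 h. Total protein extracts (50 µg) were run on a 15% polyacrylamide gel and blotted for p21 (1:500), with tubulin as the loading control.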

[4] = biological target: T1, Protein deacetylase HDAC6 (Homo sapiens) (UniProt Q9UBN7); assay: Inhibition of HDAC6 in human U937 cells assessed as induction of alpha-tubulin acetylation after 24 hrs by Western blot analysis; format: cell-based; conditions: U-937
T1 sequence (whole entry): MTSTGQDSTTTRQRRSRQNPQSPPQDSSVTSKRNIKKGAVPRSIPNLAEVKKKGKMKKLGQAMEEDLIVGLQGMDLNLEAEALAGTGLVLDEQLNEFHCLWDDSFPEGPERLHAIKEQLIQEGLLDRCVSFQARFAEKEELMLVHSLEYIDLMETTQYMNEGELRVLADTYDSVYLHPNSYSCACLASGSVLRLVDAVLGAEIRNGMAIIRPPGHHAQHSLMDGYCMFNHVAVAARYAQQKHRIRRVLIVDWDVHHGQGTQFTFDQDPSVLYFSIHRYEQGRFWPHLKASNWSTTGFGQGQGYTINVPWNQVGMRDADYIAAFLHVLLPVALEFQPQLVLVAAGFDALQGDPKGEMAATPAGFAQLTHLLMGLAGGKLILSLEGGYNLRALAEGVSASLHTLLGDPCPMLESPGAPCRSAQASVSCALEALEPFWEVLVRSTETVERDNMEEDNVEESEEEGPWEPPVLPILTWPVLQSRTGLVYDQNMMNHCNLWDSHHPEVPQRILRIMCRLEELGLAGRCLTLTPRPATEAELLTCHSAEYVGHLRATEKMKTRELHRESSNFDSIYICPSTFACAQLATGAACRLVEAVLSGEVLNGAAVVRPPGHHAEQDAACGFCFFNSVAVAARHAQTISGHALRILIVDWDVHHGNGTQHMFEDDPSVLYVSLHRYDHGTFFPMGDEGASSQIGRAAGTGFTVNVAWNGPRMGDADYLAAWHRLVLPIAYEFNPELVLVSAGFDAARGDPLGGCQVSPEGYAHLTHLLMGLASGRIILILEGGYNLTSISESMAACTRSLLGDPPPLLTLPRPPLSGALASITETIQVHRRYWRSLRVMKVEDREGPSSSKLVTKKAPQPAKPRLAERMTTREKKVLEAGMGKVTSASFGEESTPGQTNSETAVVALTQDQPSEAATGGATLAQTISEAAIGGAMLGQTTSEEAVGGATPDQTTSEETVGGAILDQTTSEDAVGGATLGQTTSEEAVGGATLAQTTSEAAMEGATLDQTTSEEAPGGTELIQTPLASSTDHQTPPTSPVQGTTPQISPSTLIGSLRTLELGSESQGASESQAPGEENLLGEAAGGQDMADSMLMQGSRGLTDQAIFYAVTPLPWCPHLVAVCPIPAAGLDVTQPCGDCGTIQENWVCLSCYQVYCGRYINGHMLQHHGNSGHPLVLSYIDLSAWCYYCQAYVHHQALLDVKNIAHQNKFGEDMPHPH
How it was run: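 U937 cells were treated for 24 h. Total protein extract (50 µg) was run on a 10% polyacrylamide gel and blotted for acetylated α-tubulin (1:500), with total ERK as the loading control.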

U-937 [5] = assay: Cell cycle arrest in human U937 cells assessed as accumulation at G1 phase at 5 uM after 24 hrs by flow cytometry; format: functional, cell-based; how it was run: as §1
Histone deacetylase = assay: Inhibition of human recombinant HDAC by fluorimetric assay; format: protein assay
U-937 [6] = assay: Increase in granulocytic differentiation in human U937 cells assessed as CD11c expression at 0.5 uM after 28 hrs by FACS analysis; format: functional, cell-based
How it was run: (§5)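 U937 cells were grown in RPMI with 10% FCS, 10 mM Hepes and 2 mM glutamine at 200,000 cells/mL. Compounds in DMSO were given for 30 h (5 µM) or 28 h (0.5 µM). Cells were stained for surface antigen for 30 min at 4 °C in the dark, washed, and resuspended in PBS with propidium iodide. PI-positive cells were excluded from the FACS analysis. Values are means of independent quadruplicates.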

U-937 [7] = assay: Induction of apoptosis in human U937 cells assessed as caspase 3 activation at 5 uM after 30 hrs by FACS analysis; format: functional, cell-based; how it was run: as §3
U-937 [8] = assay: Increase in granulocytic differentiation in human U937 cells assessed as CD11c expression at 5 uM after 30 hrs by FACS analysis; format: functional, cell-based; how it was run: as §5
U-937 [9] = assay: Induction of monocytic differentiation in human U937 cells assessed as CD14 expression at 5 uM after 30 hrs by FACS analysis; format: functional, cell-based; how it was run: as §5

Histone deacetylase 4, sequence (P56524 whole entry): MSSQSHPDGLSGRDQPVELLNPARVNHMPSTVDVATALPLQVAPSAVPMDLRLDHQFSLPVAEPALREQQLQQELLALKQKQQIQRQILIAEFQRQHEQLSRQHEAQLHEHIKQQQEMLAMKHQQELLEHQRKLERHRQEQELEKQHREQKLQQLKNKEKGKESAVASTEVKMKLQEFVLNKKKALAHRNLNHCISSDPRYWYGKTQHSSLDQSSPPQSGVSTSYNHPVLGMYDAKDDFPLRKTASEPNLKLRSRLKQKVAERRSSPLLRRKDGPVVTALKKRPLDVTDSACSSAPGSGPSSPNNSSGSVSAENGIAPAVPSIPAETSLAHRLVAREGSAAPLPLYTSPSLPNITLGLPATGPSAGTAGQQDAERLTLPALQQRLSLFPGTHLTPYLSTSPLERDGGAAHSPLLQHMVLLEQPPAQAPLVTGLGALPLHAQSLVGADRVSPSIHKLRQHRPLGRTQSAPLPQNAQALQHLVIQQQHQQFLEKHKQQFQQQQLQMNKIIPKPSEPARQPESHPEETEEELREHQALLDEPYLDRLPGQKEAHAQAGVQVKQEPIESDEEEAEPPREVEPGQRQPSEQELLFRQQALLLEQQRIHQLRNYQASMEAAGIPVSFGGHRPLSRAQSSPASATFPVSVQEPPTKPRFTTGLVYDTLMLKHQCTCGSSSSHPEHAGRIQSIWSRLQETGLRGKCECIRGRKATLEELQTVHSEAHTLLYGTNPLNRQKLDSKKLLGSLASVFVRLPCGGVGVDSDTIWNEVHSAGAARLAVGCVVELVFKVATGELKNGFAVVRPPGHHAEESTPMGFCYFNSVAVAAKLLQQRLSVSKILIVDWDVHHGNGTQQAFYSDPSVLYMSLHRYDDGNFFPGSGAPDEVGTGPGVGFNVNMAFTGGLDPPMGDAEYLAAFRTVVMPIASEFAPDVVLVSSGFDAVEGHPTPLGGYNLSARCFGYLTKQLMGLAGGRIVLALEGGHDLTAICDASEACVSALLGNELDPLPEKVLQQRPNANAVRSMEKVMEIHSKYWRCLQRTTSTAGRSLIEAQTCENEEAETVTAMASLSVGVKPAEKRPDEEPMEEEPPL
Histone deacetylase 1, sequence (Q13547 whole entry): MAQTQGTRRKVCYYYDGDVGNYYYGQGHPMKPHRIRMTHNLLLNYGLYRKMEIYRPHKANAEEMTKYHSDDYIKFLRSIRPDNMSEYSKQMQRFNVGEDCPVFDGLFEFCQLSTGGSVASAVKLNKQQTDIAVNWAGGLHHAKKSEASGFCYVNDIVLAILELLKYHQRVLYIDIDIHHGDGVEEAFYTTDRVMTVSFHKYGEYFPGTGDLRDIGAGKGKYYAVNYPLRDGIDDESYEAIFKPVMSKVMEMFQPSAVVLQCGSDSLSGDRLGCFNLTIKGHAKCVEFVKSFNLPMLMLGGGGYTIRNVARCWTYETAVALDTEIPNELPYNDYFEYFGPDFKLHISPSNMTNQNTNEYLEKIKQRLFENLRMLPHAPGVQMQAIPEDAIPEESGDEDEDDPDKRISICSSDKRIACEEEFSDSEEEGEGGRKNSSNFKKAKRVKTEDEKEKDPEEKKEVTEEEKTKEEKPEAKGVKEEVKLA

Row | SMILES | Activity (U-937 [1]) | IC50 (HepG2) [µM] | Activity (U-937 [2]) | IC50 (A549) [µM] | IC50 (HCT-116) [nM] | IC50 (Histone deacetylase 1) [µM] | Ratio IC50 (Homo sapiens) | IC50 (Histone deacetylase 4) [µM] | IC50 (PC-3) [µM] | Activity (U-937 [3]) | Activity [4] | Activity (U-937 [5]) | IC50 (Histone deacetylase) [µM] | Activity (U-937 [6]) | Activity (U-937 [7]) | Activity (U-937 [8]) | Activity (U-937 [9])
1 | Cc1ccc(C(=O)/C=C/c2ccc(/C=C/C(=O)NO)o2)cc1 | Active | 16 | Active | 48.6 | 540 | 13.2 | 11.9 | 1.1 | 16 |  |  |  |  |  |  |  | 
2 | CC(C)c1ccc(C(=O)/C=C/c2ccc(/C=C/C(=O)NO)o2)cc1 |  | 35.9 |  | 56.7 | 490 | 24.1 | 4.9 | 4.89 | 2.27 | Active | Active | Active |  |  |  |  | 
3 | Nc1ccccc1NC(=O)c1ccc(CNC(=O)OCc2cccnc2)cc1 [ENTINOSTAT] |  | 60.1 |  |  | 27500 |  |  |  | 59.1 |  |  |  |  |  |  |  | 
4 | CC(=O)O[C@H]1C(=O)[C@@]2(C)[C@H]([C@H](OC(=O)c3ccccc3)[C@]3(O)C[C@H](OC(=O)[C@H](O)[C@@H](NC(=O)c4ccccc4)c4ccccc4)C(C)=C1C3(C)C)[C@]1(OC(C)=O)CO[C@@H]1C[C@@H]2O [PACLITAXEL] |  | 0.62 |  | 13.1 |  |  |  |  | 2.73 |  |  |  |  |  |  |  | 
5 | O=C(/C=C/c1ccc(/C=C/C(=O)c2cccc(Cl)c2)o1)NO |  | 54.5 | Active | 18.9 | 1510 | 12.6 | 1 | 12.9 | 9.6 | Active | Active | Active |  |  |  |  | 
6 | O=C(NO)c1ccc(/C=C/c2cccc(Cl)c2Cl)o1 |  | 37.2 |  | 23.6 | 3390 | 25.3 | 0.51 | 49.3 | 39.2 |  |  |  |  |  |  |  | 
7 | O=C(/C=C/c1ccc(/C=C/C(=O)c2ccc(F)cc2)o1)NO |  | 12 | Active |  | 2820 | 15 | 2 | 7.68 | 40.1 | Active | Active | Active |  |  |  |  | 
8 | O=C(NO)c1ccc(/C=C/c2ccc3c(c2)OCO3)o1 |  | 33.6 |  | 63.6 | 4980 | 29.6 | 0.34 | 85.6 | 45.9 |  |  |  |  |  |  |  | 
9 | O=C(CCCCCCC(=O)Nc1ccccc1C(=O)NO)Nc1ccccc1 |  | 63.5 |  |  | 2690 | 0.59 | 1.01 | 0.55 | 8.17 |  |  |  | 0.042 |  |  |  | 
10 | O=C(/C=C/c1ccc(/C=C/C(=O)c2ccc3ccccc3c2)o1)NO |  | 9.93 | Active | 29.4 | 2220 | 3.77 | 0.9 | 4.38 | 15.1 | Active | Active | Active | 0.63 |  |  |  | 
11 | COc1cccc(/C=C/c2ccc(C(=O)NO)o2)c1O |  |  |  |  |  | 50.1 | 1.17 | 42.8 | 35.1 |  |  |  |  |  |  |  | 
12 | COc1ccc2cc(C(=O)/C=C/c3ccc(/C=C/C(=O)NO)o3)ccc2c1 | Active | 6.22 | Active |  | 2060 | 11 | 2.7 | 4.04 | 36.3 | Active | Active |  |  |  |  |  | 
13 | O=C(/C=C/c1ccc(/C=C/C(=O)c2ccc(Cl)cc2Cl)o1)NO | Active | 13.5 | Active | 88.1 | 6730 | 4.29 | 0.5 | 8.19 | 16.2 | Active | Active |  |  |  |  |  | 
14 | CN(C)c1ccc(/C=C/c2ccc(C(=O)NO)o2)cc1 |  | 31.7 |  | 46.3 |  | 49.1 | 0.97 | 50.6 | 3.2 | Active |  |  |  | Active |  |  | 
15 | O=C(/C=C/c1ccc(/C=C/C(=O)c2ccc(Cl)cc2)o1)NO |  | 6.74 |  | 98.1 | 2010 | 15.7 | 2.6 | 6.03 | 1.35 | Active | Active | Active |  |  |  |  | 
16 | O=C(NO)c1ccc(/C=C/c2ccccc2O)o1 |  | 54 |  | 79.2 | 5100 | 47.1 | 0.63 | 74.2 | 91.3 |  |  |  |  |  | Active | Active | inactive
17 | O=C(/C=C/c1ccc(/C=C/C(=O)c2cc(Cl)ccc2Cl)o1)NO |  | 48.3 |  | 27.1 | 4120 | 4.72 | 1.1 | 4.31 | 24.7 | Active | Active | Active |  |  |  |  | 
18 | O=C(NO)c1ccc(/C=C/c2ccc(O)cc2)o1 |  | 20.9 |  | 86.4 | 2730 | 43.1 | 0.76 | 57.1 | 21.8 |  |  |  |  |  | Active | Active | inactive
